Published values collected from several papers.
Lines come from different studies, so protocols differ.
Target: SNF-related serine/threonine-protein kinase (SNRK, Homo sapiens, UniProt Q9NRH2)
Sequence (Q9NRH2 1-765, as in one of the studies): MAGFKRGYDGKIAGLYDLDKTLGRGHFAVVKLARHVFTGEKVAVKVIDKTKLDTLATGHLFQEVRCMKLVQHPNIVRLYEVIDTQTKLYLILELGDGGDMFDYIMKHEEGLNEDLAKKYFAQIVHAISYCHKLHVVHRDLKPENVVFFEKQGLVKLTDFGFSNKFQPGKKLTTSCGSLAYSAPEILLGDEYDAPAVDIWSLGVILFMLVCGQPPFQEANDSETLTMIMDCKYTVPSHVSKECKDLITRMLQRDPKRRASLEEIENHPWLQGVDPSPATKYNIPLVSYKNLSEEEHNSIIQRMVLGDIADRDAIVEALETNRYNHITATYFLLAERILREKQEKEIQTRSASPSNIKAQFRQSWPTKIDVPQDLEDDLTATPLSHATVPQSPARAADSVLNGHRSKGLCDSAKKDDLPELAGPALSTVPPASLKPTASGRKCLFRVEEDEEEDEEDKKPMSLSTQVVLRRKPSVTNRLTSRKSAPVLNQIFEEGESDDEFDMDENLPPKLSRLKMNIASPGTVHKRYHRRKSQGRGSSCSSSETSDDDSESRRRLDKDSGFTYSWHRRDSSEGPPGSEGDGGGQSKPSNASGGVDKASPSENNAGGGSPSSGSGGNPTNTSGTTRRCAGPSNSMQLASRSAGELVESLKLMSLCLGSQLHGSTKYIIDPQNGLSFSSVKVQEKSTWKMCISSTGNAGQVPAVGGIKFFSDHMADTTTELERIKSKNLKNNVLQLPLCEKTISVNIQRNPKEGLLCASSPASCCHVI

SMILES	observed	mode	method	concentration	measurement	value
Cc1cc(NC(=O)c2cccc3cc(-c4cccc5[nH]nc(N)c45)ccc23)ccc1F	enzyme activity	inhibitor	–	0.1 µM	activity vs control	109%
Cc1sc(C(=O)NC2COC2)cc1-n1cc(NC(=O)Nc2c(F)cccc2Cl)cn1	enzyme activity	inhibitor	–	10 µM	remaining activity	102%
COc1cc(Cl)c(C(=O)N[C@@H](CN[C@H]2CC[C@@H](N)CC2)Cc2ccc(C#N)cc2)cc1-c1ccc(CN[C@H](C)c2ccc(C)cc2)o1	enzyme activity	inhibitor	–	1 µM	remaining activity	104%
O=C(Nc1cnn(-c2csc(C(=O)NC3COC3)c2)c1)Nc1ccccc1Cl	enzyme activity	inhibitor	–	5 µM	remaining activity	96.8%
Cc1cnc(NC2CCOCC2)nc1-n1cnc(C(=O)NC(CN)c2cc(F)cc(Cl)c2)c1 (stereo not drawn)	enzyme activity	inhibitor	radiometric	1 µM	remaining activity	100%
CN1CC(Oc2cnc(C#N)cc2-c2ccn3nc(NC(=O)C4CC4)cc3c2)C1	enzyme activity	inhibitor	–	1 µM	inhibition	-12%
CNC(=O)Nc1ccc2c(c1)CC[C@@]21OC(=O)N(CC(=O)N(Cc2ccc(F)cc2)[C@@H](C)C(F)(F)F)C1=O	cell-free assay	–	competition with immobilised ligand	1 µM	remaining binding	96%
Nc1ncnc2occ(-c3ccc(NC(=O)Nc4cc(C(F)(F)F)ccc4F)cc3)c12	cell-free assay	inhibitor	–	20 µM	remaining signal	64%
COc1cccc2c(NCc3ccccc3)nc(-n3c(N)nc4ccccc43)nc12	target engagement in cells	inhibitor	chemoproteomics	20 mM	inhibition	1.2%
C[C@@H]1CN(c2cc(-c3nn(C)c4ccc(OC5(C)CC5)cc34)ncn2)C[C@H](C)O1	cell-free assay	–	competition with immobilised ligand	1 µM	remaining binding	92%
c1ccc(CNc2nc(N3CCOc4ccccc43)nc3c2CCCC3)cc1	target engagement in cells	inhibitor	chemoproteomics	20 mM	inhibition	0.3%
Cc1ccc(NC(=O)c2ccc(C)c(C(F)(F)F)c2)cc1C#Cc1nn(C2CCC(O)CC2)c2ncnc(N)c12 (stereo not drawn)	cell-free assay	–	–	10 µM	remaining signal	92%
